Laboratory results as given in ChEMBL document CHEMBL1125297, “Synthesis and biologic activity of 2'-fluoro-2-halo derivatives of 9-beta-D-arabinofuranosyladenine” (J Med Chem, 1992).

Tests used:
L1210 = experiment: Compound was tested for cytotoxicity against L1210 cell lines; format: functional, cell-based; details: Mus musculus
Method in brief: (§1)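 Cell-proliferation assay run against each named cell line. The value is the concentration that holds proliferation at 50% of untreated controls.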

HEp-2 = experiment: Compound was tested for cytotoxicity against HEp-2 cell lines; format: functional, cell-based; details: Homo sapiens; method in brief: as §1
CCRF-CEM = experiment: Compound was tested for cytotoxicity against CCRF-CEM cell lines; format: functional, cell-based; details: Homo sapiens; method in brief: as §1
K562 = experiment: Compound was tested for cytotoxicity against K562 cell lines; format: functional, cell-based; details: Homo sapiens; method in brief: as §1
Mus musculus [1] = experiment: Tumor-free survivors of P388 leukemia infected mice was measured after ip administration of 25 mg/kg in 6 mice; format: functional; details: route intraperitoneal
Method in brief: (§2)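 CD2F1 mice received 10⁶ P388 leukemia cells ip on day 0 and were then dosed ip in mg/kg per dose, at or below the LD10. Tumor-free survivors were scored among the treated group.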

Mus musculus [2] = experiment: In Vivo increase in life span of dying mice implanted ip with 10E6 P388 leukemia, after ip administration of 25 mg/kg; format: functional; details: route intraperitoneal
Method in brief: (§3)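 CD2F1 mice implanted ip with 10⁶ P388 leukemia cells on day 0. Treatment ip, doses given as mg/kg per dose and kept at or below the LD10. Read-out is increase in life span against untreated controls.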

Mus musculus [3] = experiment: Tumor-free survivors of P388 leukemia infected mice was measured after ip administration of 100 mg/kg in 3 mice; format: functional; details: route intraperitoneal; method in brief: as §2
Mus musculus [4] = experiment: Log chance in viable tumor cells population was measured after intraperitoneal administration of 100 mg/kg; format: functional
Method in brief: (§4)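 CD2F1 mice were implanted ip with 10⁶ P388 leukemia cells on day 0, then treated ip. Doses are mg/kg per dose, kept at or below LD₁₀. Read-out is the log change in viable tumor cells from start to end of therapy, based on the median day of death among the animals that died.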

Mus musculus [5] = experiment: Log chance in viable tumor cells population was measured after intraperitoneal administration of 25 mg/kg; format: functional; method in brief: as §4
Mus musculus [6] = experiment: In Vivo increase in life span of dying mice implanted ip with 10E6 P388 leukemia, after ip administration of 100 mg/kg; format: functional; details: route intraperitoneal; method in brief: as §3
Mus musculus [7] = experiment: In Vivo increase in life span of dying mice implanted ip with 10E6 P388 leukemia, after ip administration of 50 mg/kg; format: functional; details: route intraperitoneal; method in brief: as §3
Mus musculus [8] = experiment: Tumor-free survivors of P388 leukemia infected mice was measured after ip administration of 200 mg/kg in 6 mice; format: functional; details: route intraperitoneal; method in brief: as §2
Mus musculus [9] = experiment: In Vivo increase in life span of dying mice implanted ip with 10E6 P388 leukemia, after ip administration of 200 mg/kg; format: functional; details: route intraperitoneal; method in brief: as §3
Mus musculus [10] = experiment: Log change in viable tumor cells population was measured at end of therapy when compared to start of therapy at dose 30 mg/kg; format: functional; method in brief: as §4
Mus musculus [11] = experiment: Log change in viable tumor cells population was measured at end of therapy when compared to start of therapy at dose 50 mg/kg; format: functional; method in brief: as §4
Mus musculus [12] = experiment: Tumor-free survivors of P388 leukemia infected mice was measured after ip administration of 50 mg/kg in 6 mice; format: functional; details: route intraperitoneal; method in brief: as §2
Mus musculus [13] = experiment: Tumor-free survivors of P388 leukemia infected mice was measured after ip administration of 30 mg/kg in 6 mice; format: functional; details: route intraperitoneal; method in brief: as §2
Mus musculus [14] = experiment: In Vivo increase in life span of dying mice implanted ip with 10E6 P388 leukemia, after ip administration of 30 mg/kg; format: functional; details: route intraperitoneal; method in brief: as §3
Mus musculus [15] = experiment: Log change in viable tumor cells population was measured at end of therapy when compared to start of therapy at dose 200 mg/kg; format: functional; method in brief: as §4
Mus musculus [16] = experiment: Log chance in viable tumor cells population was measured after intraperitoneal administration of 200 mg/kg; format: functional; method in brief: as §4
Mus musculus [17] = experiment: In Vivo increase in life span of dying mice implanted ip with 10E6 P388 leukemia, after ip administration of 20 mg/kg; format: functional; details: route intraperitoneal; method in brief: as §3
Mus musculus [18] = experiment: Tumor-free survivors of P388 leukemia infected mice was measured after ip administration of 25 mg/kg in 5 mice; format: functional; details: route intraperitoneal; method in brief: as §2
Mus musculus [19] = experiment: Log chance in viable tumor cells population was measured after intraperitoneal administration of 20 mg/kg; format: functional; method in brief: as §4
Mus musculus [20] = experiment: Tumor-free survivors of P388 leukemia infected mice was measured after ip administration of 100 mg/kg in 5 mice; format: functional; details: route intraperitoneal; method in brief: as §2
Mus musculus [21] = experiment: Tumor-free survivors of P388 leukemia infected mice was measured after ip administration of 200 mg/kg in 3 mice; format: functional; details: route intraperitoneal; method in brief: as §2
Mus musculus [22] = experiment: Tumor-free survivors of P388 leukemia infected mice was measured after ip administration of 20 mg/kg in 6 mice; format: functional; details: route intraperitoneal; method in brief: as §2

Structure (SMILES) | IC50 (L1210) [nM] | IC50 (HEp-2) [nM] | IC50 (CCRF-CEM) [nM] | IC50 (K562) [nM] | other results
Nc1nc(F)nc2c1ncn2[C@H]1C[C@H](O)[C@@H](CO)O1 | 900 | 200 | 200 |  | 
Nc1nc(F)nc2c1ncn2[C@@H]1O[C@H](CO)[C@@H](O)[C@@H]1F | 380 | 340 | 140 | 300 | Tumor free survivors (Mus musculus [1]): 0; ILS at 25 mg/kg (Mus musculus [2]): 81%; Tumor free survivors (Mus musculus [3]): 0; Log change (Mus musculus [4]): -1.8; Log change (Mus musculus [5]): -0.1; ILS at 100 mg/kg (Mus musculus [6]): 63%
Nc1nc(Cl)nc2c1ncn2[C@@H]1O[C@H](CO)[C@@H](O)[C@H]1O | < 3000 | 3000 | 10000 |  | 
Nc1nc(Br)nc2c1ncn2[C@@H]1O[C@H](CO)[C@@H](O)[C@H]1F | 260 | 220 | 20 | 50 | ILS at 50 mg/kg (Mus musculus [7]): 41%; Tumor free survivors (Mus musculus [8]): 0; ILS at 200 mg/kg (Mus musculus [9]): 33%; Log change (Mus musculus [10]): -1; Log change (Mus musculus [11]): 1.6; Tumor free survivors (Mus musculus [12]): 0; Tumor free survivors (Mus musculus [13]): 0; ILS at 30 mg/kg (Mus musculus [14]): 100%; Log change (Mus musculus [15]): 0.1
Nc1nc(Br)nc2c1ncn2[C@H]1C[C@H](O)[C@@H](CO)O1 | 900 | 20 | 20 |  | 
Nc1nc(Br)nc2c1ncn2C1O[C@H](CO)[C@@H](O)[C@H]1O (some centres not stated) | 3000 | 4000 |  |  | 
Nc1nc(Cl)nc2c1ncn2[C@H]1C[C@H](O)[C@@H](CO)O1 [CLADRIBINE] | 70 | 30 | 3 |  | 
Nc1nc(Cl)nc2c1ncn2[C@@H]1O[C@H](CO)[C@@H](O)[C@@H]1F [CLOFARABINE] | 230 | 12 | 50 | 3 | Log change (Mus musculus [16]): -1.6; ILS at 200 mg/kg (Mus musculus [9]): 59%; ILS at 20 mg/kg (Mus musculus [17]): 220%; Tumor free survivors (Mus musculus [18]): 0; Log change (Mus musculus [19]): -6.6; ILS at 25 mg/kg (Mus musculus [2]): 118%; Tumor free survivors (Mus musculus [20]): 0; Tumor free survivors (Mus musculus [21]): 0; Log change (Mus musculus [4]): -0.3; Log change (Mus musculus [5]): -2.8; ILS at 100 mg/kg (Mus musculus [6]): 38%; Tumor free survivors (Mus musculus [22]): 1
Nc1nc(F)nc2c1ncn2[C@@H]1O[C@H](CO)[C@@H](O)[C@@H]1O [FLUDARABINE] | 3000 | 9000 | 400 | 150 | 
